Results pooled from the literature.
Each line is one published result; the experiments were not run side by side. pIC50, pKi: −log10 of the molar value.
Target: Cytochrome P450 1A2 (CYP1A2, Homo sapiens, UniProt P05177)
Read-out: enzyme activity
Action: inhibitor
Residues used in one study (P05177 1-516): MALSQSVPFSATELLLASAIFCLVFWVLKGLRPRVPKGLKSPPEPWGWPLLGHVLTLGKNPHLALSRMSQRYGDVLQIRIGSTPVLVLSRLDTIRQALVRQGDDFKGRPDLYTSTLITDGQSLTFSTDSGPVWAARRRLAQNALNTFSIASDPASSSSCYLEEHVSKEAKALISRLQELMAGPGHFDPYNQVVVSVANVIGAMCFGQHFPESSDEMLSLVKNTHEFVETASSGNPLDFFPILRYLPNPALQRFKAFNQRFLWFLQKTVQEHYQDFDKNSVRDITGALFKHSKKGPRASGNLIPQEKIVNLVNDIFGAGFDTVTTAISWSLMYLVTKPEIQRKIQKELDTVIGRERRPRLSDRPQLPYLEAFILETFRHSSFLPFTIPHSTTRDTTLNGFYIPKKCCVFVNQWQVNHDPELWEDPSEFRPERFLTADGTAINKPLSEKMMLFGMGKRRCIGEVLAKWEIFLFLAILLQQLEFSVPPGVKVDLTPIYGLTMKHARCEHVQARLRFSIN

| SMILES | technique | species | matrix | time | pH | quantity | result |
| --- | --- | --- | --- | --- | --- | --- | --- |
| CCCN(CCC)CCc1cccc2c1CC(=O)N2 | fluorescence | – | – | – | – | pIC50 | 3.27 |
| CC1=CC(=O)C(C(C)C)=CC1=O | fluorescence | – | – | – | pH 7.4 | pIC50 | 3.25 |
| Nc1nc(N)c2nc(CNc3cccc4ccccc34)cnc2n1 | luciferase | – | – | – | – | pIC50 | 4.14 |
| C#Cc1ccc2cc(-c3ccccc3)c(=O)oc2c1 | – | – | – | 6 min | pH 7.6 | pKi | 5.53 |
| CCC(C)(C)C(=O)O[C@H]1C[C@@H](C)C=C2C=C[C@H](C)[C@H](CC[C@@H](O)C[C@@H](O)CC(=O)O)[C@H]21 | fluorescence | – | – | – | – | pIC50 | < 4.00 |
| COc1ccn2c(Nc3ccccc3F)c(-c3ccncn3)nc2c1 | – | – | – | – | – | pIC50 | 5.74 |
| CCCCCNC(=N)N/N=C/c1c[nH]c2ccc(OC)cc12 | fluorescence | – | – | – | – | pIC50 | 3.46 |
| COc1ccc2c(Cc3ccccc3F)c3[n+](cc2c1OC)CCc1cc2c(cc1-3)OCO2 | – | – | – | – | – | pIC50 | < 5.00 |
| NS(=O)(=O)NCCNc1nonc1C(=NO)Nc1ccc(F)c(Br)c1 | fluorescence | – | – | – | – | pIC50 | < 5.00 |
| N#Cc1ccnc(Oc2nn([C@H]3C[C@H](F)C3)c3ncnc(N)c23)c1 | – | human | liver microsomes | 10 min | – | pIC50 | 4.68 |
| COc1ccc2cc3[n+](cc2c1OC)CCc1cc2c(cc1-3)OCO2 | – | – | – | – | – | pIC50 | < 5.00 |
| C#Cc1cccc(-c2cc(=O)c3ccccc3o2)c1 | – | – | – | 6 min | pH 7.6 | pKi | 6.10 |
